# Results gathered from unrelated publications.
# Protocols differ between the studies behind these lines.
# Target: Casein kinase I isoform alpha (CSNK1A1, Homo sapiens, UniProt P48729)
Structure (SMILES),assay,test system,setting,quantity,value
c1ccc(CNc2nc(N3CCOc4ccccc43)nc3c2CCCC3)cc1,"target engagement in cells, inhibitor, chemoproteomics",,20 mM,inhibition,-1.4%
CN(C)C(=O)Cn1cc(-c2nc([C@@](C)(c3ccc(-c4cnc(N)nc4)cc3)C3CC3)no2)cn1,"cell-free assay, competition with immobilised ligand",,1 µM,remaining binding,100%
N#CCCc1ccc2c(c1)-c1[nH]c3ccc([N+](=O)[O-])cc3c1CC(=O)N2,cell-free assay,,0.5 µM,remaining signal,95.1%
Cc1ccc(C(=O)NCc2ccsc2)cc1C#Cc1cn(C(C)C)c2ncnc(N)c12,"enzyme activity, inhibitor",,1 µM,activity vs control,86%
O=C1Nc2ccc(Cl)cc2C1=Cc1cc(Cl)c(O)c(Cl)c1,cell-free assay,,0.5 µM,remaining signal,92.6%
CN(CCCC(F)(F)F)c1nccc(-c2cnn3ncccc23)n1,binding,,1 µM,remaining binding,86%
CC(=O)N1CCC(c2ccc(C(=O)NC3=NCCN3)cc2C(F)(F)F)CC1,"cell-free assay, competition with immobilised ligand",,1 µM,remaining binding,76%
CCCS(=O)(=O)Nc1ccc(F)c(C(=O)c2c[nH]c3ncc(-c4ccc(Cl)cc4)cc23)c1F,"enzyme activity, inhibitor",,1 µM,inhibition,< 10%
CC(C)(C)c1nc2c(s1)c1nc(N)ncc1c1ccc(NS(=O)(=O)c3c(F)cccc3F)c(F)c12,"enzyme activity, inhibitor, radiometric",,1 µM,remaining activity,86%
Nc1ncnc2occ(-c3ccc(NC(=O)Nc4cc(C(F)(F)F)ccc4F)cc3)c12,"enzyme activity, inhibitor",,20 µM,remaining activity,3.7%
CN(C)C(=O)Cn1cc(-c2nc(C3(c4ccc(-c5cnc(N)nc5)cc4)CC3)no2)cn1,"cell-free assay, competition with immobilised ligand",,1 µM,remaining binding,62%
C[S+]([O-])c1ccc(-c2nc(-c3ccncc3)c(-c3ccc(F)cc3)[nH]2)cc1 (stereo not shown),cell-free assay,,0.5 µM,remaining signal,63.9%
CCN1CCN(Cc2ccc(NC(=O)c3ccc(C)c(Oc4ccnc5[nH]ccc45)c3)cc2C(F)(F)F)CC1,"target engagement in cells, inhibitor, chemoproteomics",A-375,50 nM,inhibition,-28%
CN(C)C1CCN(CC#Cc2nn(C3CCCC3)c3nc(NCc4ccccc4)ncc23)C1 (stereo not shown),"enzyme activity, inhibitor, FRET",,0.1 µM,inhibition,2%
CCC(=O)N[C@H]1CC[C@@H](C(=O)N(C)c2ccc(-c3nc4ccccc4o3)cc2)C1,"cell-free assay, competition with immobilised ligand",,1 µM,remaining binding,82%
Cc1sc(C(=O)NC2COC2)cc1-n1cc(NC(=O)Nc2c(F)cccc2Cl)cn1,"enzyme activity, inhibitor",,10 µM,remaining activity,81.1%
O=C(NS(=O)(=O)c1ccc(NCC2CCOCC2)c([N+](=O)[O-])c1)c1ccc(N2CCN(Cc3ccc(C(F)(F)F)cc3-c3ccc(Cl)cc3)CC2)cc1Oc1cnc2[nH]ccc2c1,"cell-free assay, competition with immobilised ligand",,1 µM,remaining binding,96%
CCCCNc1ncc2c(-c3ccc(F)cc3)nn(C[C@H]3CC[C@H](N)CC3)c2n1,"target engagement in cells, inhibitor, chemoproteomics",,20 mM,inhibition,79.3%
O=C1Cc2c([nH]c3ccc(Br)cc23)-c2ccccc2N1,cell-free assay,,0.5 µM,remaining signal,95.1%
O=C(O)[C@@H]1[C@@H](Cn2nnc3ccccc3c2=O)CC[C@H]1C(=O)c1ccc(OCCC2CCOCC2)cc1,"cell-free assay, competition with immobilised ligand",,1 µM,remaining binding,97%
Cc1ccc(NC(=O)c2ccc(CN3CCN(C)CC3)cc2)cc1Nc1nccc(-c2cccnc2)n1,"enzyme activity, inhibitor",,0.5 µM,activity vs control,102%
Nc1cnc(N2CCc3cc(S(=O)(=O)Nc4c(F)cc(Cl)cc4F)cc(N4CCCC4=O)c32)nc1,"cell-free assay, competition with immobilised ligand",,1 µM,remaining binding,100%
CCN1CCN(Cc2ccc(NC(=O)c3ccc(C)c(/C=C/c4cnc5[nH]ccc5c4OC)c3)cc2C(F)(F)F)CC1,"target engagement in cells, inhibitor, chemoproteomics",A-375,0.5 µM,inhibition,-75.1%
O=C(Nc1cnn(-c2csc(C(=O)NC3COC3)c2)c1)Nc1ccccc1Cl,"enzyme activity, inhibitor",,5 µM,remaining activity,98.5%
COc1cc2ncnc(Nc3ccc(Oc4ccccc4)c(C)c3C)c2cc1OC,"enzyme activity, inhibitor",,1 µM,inhibition,3%
